Measured values as given in ChEMBL document CHEMBL1811881, “Development of 3-substituted-androsterone derivatives as potent inhibitors of 17β-hydroxysteroid dehydrogenase type 3” (Bioorg Med Chem, 2011).

Columns and labels:
Type in all cases: cell-based
[1] = target: T1, 17-beta-hydroxysteroid dehydrogenase type 3 (Homo sapiens) (UniProt P37058); experiment: Inhibition of 17Beta-HSD3 expressed in intact HEK293 cells assessed as transformation of [14C]-4-androstene-3,17-dione into [14C]-testosterone in presence of NADPH at 0.1 uM after 1 hr incubation
T1 sequence (whole entry): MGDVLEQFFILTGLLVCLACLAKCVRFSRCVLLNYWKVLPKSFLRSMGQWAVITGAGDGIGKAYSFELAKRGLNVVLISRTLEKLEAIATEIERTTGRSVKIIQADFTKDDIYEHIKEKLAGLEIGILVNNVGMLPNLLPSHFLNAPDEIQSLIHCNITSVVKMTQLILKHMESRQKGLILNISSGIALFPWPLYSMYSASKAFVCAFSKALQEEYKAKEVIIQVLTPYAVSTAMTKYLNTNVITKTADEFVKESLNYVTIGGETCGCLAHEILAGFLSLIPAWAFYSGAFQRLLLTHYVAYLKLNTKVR
Method in brief: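 HEK-293 cells were grown in MEM with 10% FBS at 37 °C under 5% CO2, seeded at 200,000 cells/well, and transfected with 2 µg/well of a 17β-HSD3 expression plasmid. Intact cells then got 50 nM [4-14C]-4-androstene-3,17-dione plus inhibitor in ethanol (0.5% v/v) for 1 h. Radiolabelled steroids were extracted from the medium and quantified. Triplicate; % transformation was used to derive IC50.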

[2] = target: T1, 17-beta-hydroxysteroid dehydrogenase type 3 (Homo sapiens); experiment: Inhibition of 17Beta-HSD3 expressed in homogenized HEK293 cells assessed as transformation of [14C]-4-androstene-3,17-dione into [14C]-testosterone in presence of NADPH at 1 uM
Method in brief: (§1)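 HEK-293 cells overexpressing 17β-HSD3 were briefly homogenized. The enzyme assay measured conversion of 50 nM [4-14C]-4-androstene-3,17-dione to [14C]-testosterone with NADPH in excess (5 mM). Inhibitor was dissolved in ethanol, and the ethanol-only control was used to derive % inhibition at each concentration. Error 10%.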

[3] = target: T1, 17-beta-hydroxysteroid dehydrogenase type 3 (Homo sapiens); experiment: Inhibition of 17Beta-HSD3 expressed in homogenized HEK293 cells assessed as transformation of [14C]-4-androstene-3,17-dione into [14C]-testosterone in presence of NADPH at 0.01 uM; method in brief: as §1
[4] = target: T1, 17-beta-hydroxysteroid dehydrogenase type 3 (Homo sapiens); experiment: Inhibition of 17Beta-HSD3 expressed in homogenized HEK293 cells assessed as transformation of [14C]-4-androstene-3,17-dione into [14C]-testosterone in presence of NADPH at 0.1 uM; method in brief: as §1

SMILES	inhibition [1]	inhibition [2]	inhibition [3]	inhibition [4]
C[C@]12CC[C@@]3(C[C@@H]1CC[C@@H]1[C@@H]2CC[C@]2(C)C(=O)CC[C@@H]12)CN(CCO)C(=O)O3	16%	38%	0%	9%
C[C@]12CC[C@@]3(C[C@@H]1CC[C@@H]1[C@@H]2CC[C@]2(C)C(=O)CC[C@@H]12)CN(CCC(CN1CCOCC1)OC(=O)CCC1CCCC1)C(=O)O3 (some centres undefined)	49%	94%	2%	79%
C[C@]12CC[C@@]3(C[C@@H]1CC[C@@H]1[C@@H]2CC[C@]2(C)C(=O)CC[C@@H]12)CN(C1CCCCC1)C(=O)O3	29%	78%	13%	75%
C[C@@H]1CN(C(=O)C2CCCCC2)[C@@H](C)CN1C[C@@]1(O)CC[C@@]2(C)[C@@H](CC[C@@H]3[C@@H]2CC[C@]2(C)C(=O)CC[C@@H]32)C1	77%	–	24%	90%
C[C@]12CC[C@](O)(CN3CCN(Cc4cccc(C(F)(F)F)c4)CC3)C[C@@H]1CC[C@@H]1[C@@H]2CC[C@]2(C)C(=O)CC[C@@H]12	52%	–	51%	88%
COc1ccc(CN2C[C@]3(CC[C@@]4(C)[C@@H](CC[C@@H]5[C@@H]4CC[C@]4(C)C(=O)CC[C@@H]54)C3)OC2=O)cc1	43%	93%	5%	84%
C[C@]12CC[C@](O)(CN3CCN(Cc4ccccc4C(F)(F)F)CC3)C[C@@H]1CC[C@@H]1[C@@H]2CC[C@]2(C)C(=O)CC[C@@H]12	20%	–	18%	86%
C[C@]12CC[C@](O)(CN3CCN(Cc4cc(C(F)(F)F)ccc4C(F)(F)F)CC3)C[C@@H]1CC[C@@H]1[C@@H]2CC[C@]2(C)C(=O)CC[C@@H]12	12%	–	18%	85%
C[C@@H]1CN(Cc2cc(C(F)(F)F)cc(C(F)(F)F)c2)[C@@H](C)CN1C[C@@]1(O)CC[C@@]2(C)[C@@H](CC[C@@H]3[C@@H]2CC[C@]2(C)C(=O)CC[C@@H]32)C1	16%	–	25%	74%
C[C@]12CC[C@@]3(C[C@@H]1CC[C@@H]1[C@@H]2CC[C@]2(C)C(=O)CC[C@@H]12)CN(Cc1ccc(C(F)(F)F)cc1)C(=O)O3	43%	–	25%	80%
C[C@]12CC[C@@]3(C[C@@H]1CC[C@@H]1[C@@H]2CC[C@]2(C)C(=O)CC[C@@H]12)CN(Cc1ccccc1C(F)(F)F)C(=O)O3	35%	–	17%	81%
C[C@]12CC[C@](O)(CN3CCN(C(=O)c4ccccc4)CC3)C[C@@H]1CC[C@@H]1[C@@H]2CC[C@]2(C)C(=O)CC[C@@H]12	50%	–	17%	76%
C[C@@H]1CN(S(=O)(=O)c2cccc(C(F)(F)F)c2)[C@@H](C)CN1C[C@@]1(O)CC[C@@]2(C)[C@@H](CC[C@@H]3[C@@H]2CC[C@]2(C)C(=O)CC[C@@H]32)C1	77%	–	32%	91%
C[C@@H]1CN(Cc2ccc(C(F)(F)F)cc2C(F)(F)F)[C@@H](C)CN1C[C@@]1(O)CC[C@@]2(C)[C@@H](CC[C@@H]3[C@@H]2CC[C@]2(C)C(=O)CC[C@@H]32)C1	21%	–	15%	71%
C[C@]12CC[C@@]3(C[C@@H]1CC[C@@H]1[C@@H]2CC[C@]2(C)C(=O)CC[C@@H]12)CN(CCN1CCCCC1)C(=O)O3	10%	21%	0%	0%
C[C@]12CC[C@@]3(C[C@@H]1CC[C@@H]1[C@@H]2CC[C@]2(C)C(=O)CC[C@@H]12)CN(Cc1ccc(C(F)(F)F)nc1)C(=O)O3	36%	–	3%	65%
CCCN(CCN1C[C@]2(CC[C@@]3(C)[C@@H](CC[C@@H]4[C@@H]3CC[C@]3(C)C(=O)CC[C@@H]43)C2)OC1=O)C(=O)CC	25%	80%	0%	35%
C[C@]12CC[C@](O)(CN3CCN(S(=O)(=O)c4ccccc4C(F)(F)F)CC3)C[C@@H]1CC[C@@H]1[C@@H]2CC[C@]2(C)C(=O)CC[C@@H]12	63%	–	45%	92%

SMILES	inhibition [1]	inhibition [2]	inhibition [3]	inhibition [4]
C[C@@H]1CN(C(=O)c2cccc(C(F)(F)F)c2)[C@@H](C)CN1C[C@@]1(O)CC[C@@]2(C)[C@@H](CC[C@@H]3[C@@H]2CC[C@]2(C)C(=O)CC[C@@H]32)C1	70%	–	28%	89%
C[C@]12CC[C@](O)(CN3CCN(Cc4cc(C(F)(F)F)cc(C(F)(F)F)c4)CC3)C[C@@H]1CC[C@@H]1[C@@H]2CC[C@]2(C)C(=O)CC[C@@H]12	25%	–	25%	83%
C[C@@H]1CN(Cc2cc(C(F)(F)F)ccc2C(F)(F)F)[C@@H](C)CN1C[C@@]1(O)CC[C@@]2(C)[C@@H](CC[C@@H]3[C@@H]2CC[C@]2(C)C(=O)CC[C@@H]32)C1	23%	–	16%	71%
C[C@]12CC[C@](O)(CN3CCN(Cc4ccc(C(F)(F)F)cc4)CC3)C[C@@H]1CC[C@@H]1[C@@H]2CC[C@]2(C)C(=O)CC[C@@H]12	33%	–	14%	81%
C[C@]12CC[C@](O)(CN3CCN(C(=O)c4ccccc4C(F)(F)F)CC3)C[C@@H]1CC[C@@H]1[C@@H]2CC[C@]2(C)C(=O)CC[C@@H]12	62%	–	31%	86%
C[C@@H]1CN(Cc2ccccc2C(F)(F)F)[C@@H](C)CN1C[C@@]1(O)CC[C@@]2(C)[C@@H](CC[C@@H]3[C@@H]2CC[C@]2(C)C(=O)CC[C@@H]32)C1	36%	–	22%	85%
C[C@]12CC[C@](O)(CN3CCN(C(=O)c4ccc(C(F)(F)F)cc4)CC3)C[C@@H]1CC[C@@H]1[C@@H]2CC[C@]2(C)C(=O)CC[C@@H]12	56%	–	22%	84%
C[C@@H]1CN(C(=O)c2ccc(C(F)(F)F)cc2)[C@@H](C)CN1C[C@@]1(O)CC[C@@]2(C)[C@@H](CC[C@@H]3[C@@H]2CC[C@]2(C)C(=O)CC[C@@H]32)C1	61%	–	17%	91%
C[C@@H]1CN(S(=O)(=O)c2ccc(C(F)(F)F)cc2)[C@@H](C)CN1C[C@@]1(O)CC[C@@]2(C)[C@@H](CC[C@@H]3[C@@H]2CC[C@]2(C)C(=O)CC[C@@H]32)C1	47%	–	79%	92%
COc1cccc(CN2C[C@@H](C)N(C[C@@]3(O)CC[C@@]4(C)[C@@H](CC[C@@H]5[C@@H]4CC[C@]4(C)C(=O)CC[C@@H]54)C3)C[C@@H]2C)c1	50%	–	19%	87%
C[C@@H]1CN(C(=O)c2ccccc2)[C@@H](C)CN1C[C@@]1(O)CC[C@@]2(C)[C@@H](CC[C@@H]3[C@@H]2CC[C@]2(C)C(=O)CC[C@@H]32)C1	78%	–	24%	87%
C[C@]12CC[C@](O)(CN3CCN(S(=O)(=O)c4ccc(C(F)(F)F)cc4)CC3)C[C@@H]1CC[C@@H]1[C@@H]2CC[C@]2(C)C(=O)CC[C@@H]12	34%	–	21%	78%
C[C@]12CC[C@](O)(CN3CCN(C(=O)c4cccc(C(F)(F)F)c4)CC3)C[C@@H]1CC[C@@H]1[C@@H]2CC[C@]2(C)C(=O)CC[C@@H]12	91%	–	10%	92%
COc1cccc(CN2CCN(C[C@@]3(O)CC[C@@]4(C)[C@@H](CC[C@@H]5[C@@H]4CC[C@]4(C)C(=O)CC[C@@H]54)C3)CC2)c1	47%	–	21%	83%
C[C@]12CC[C@](O)(CN3CCN(Cc4ccc(C(F)(F)F)cc4C(F)(F)F)CC3)C[C@@H]1CC[C@@H]1[C@@H]2CC[C@]2(C)C(=O)CC[C@@H]12	16%	–	22%	75%
C[C@@H]1CN(Cc2ccc(C(F)(F)F)cc2)[C@@H](C)CN1C[C@@]1(O)CC[C@@]2(C)[C@@H](CC[C@@H]3[C@@H]2CC[C@]2(C)C(=O)CC[C@@H]32)C1	36%	–	14%	87%
C[C@]12CC[C@@]3(C[C@@H]1CC[C@@H]1[C@@H]2CC[C@]2(C)C(=O)CC[C@@H]12)CN(Cc1cc(C(F)(F)F)cc(C(F)(F)F)c1)C(=O)O3	35%	–	12%	66%
C[C@]12CC[C@@]3(C[C@@H]1CC[C@@H]1[C@@H]2CC[C@]2(C)C(=O)CC[C@@H]12)CN(Cc1cccc(C(F)(F)F)c1)C(=O)O3	36%	–	16%	80%
